Seven molecules from ChEMBL document CHEMBL1153403, “Design, synthesis, and evaluation of novel fluoroquinolone-aminoglycoside hybrid antibiotics” (J Med Chem, 2009) can be followed below.

Values after ≈ are worked out from the molar mass of the structure shown.

Type in all cases: functional
For test [1], the system named is Escherichia coli. Nature of the test: Antibacterial activity against kanamycin-resistant Escherichia coli AG100A expressing aminoglycosides resistant APH(3')-1 enzyme by double-microdilution method. (Dilution methods test growth across graded concentrations, often in twofold steps.)
For test [2], the system named is Escherichia coli. Description: Antibacterial activity against Escherichia coli BL21 by double-microdilution method.
Test [3] relates to Escherichia coli. Description: Antibacterial activity against kanamycin-resistant Escherichia coli AG100B expressing aminoglycosides resistant APH(3')-1 enzyme by double-microdilution method.
The subject of test [4] is Escherichia coli. Description: Resistance index, MIC for aminoglycosides-resistant Escherichia coli XL1-blue harboring pSF815 expressing AAC(6')-APH(2'') enzyme to MIC for Escherichia coli XL1-blue. A digest of the protocol: (§1)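 Ratio of MIC on the plasmid-bearing resistant strain to MIC on its background strain (pETSACG1 vs BL21; pET9d or pSF815 vs XL1 blue). MICs by NCCLS double microdilution from starting concentrations of 384 and 1.5 µg/mL, in duplicate, two to four experiments.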

The next test concerns Staphylococcus aureus. Description: Antibacterial activity against methicillin-resistant Staphylococcus aureus ATCC 43300 by double-microdilution method.
The next test has as its system Bacillus subtilis. Description: Antibacterial activity against aminoglycosides-susceptible Bacillus subtilis ATCC 6633 by double-microdilution method.
For test [5], the system named is Escherichia coli. Nature of the test: Antibacterial activity against aminoglycosides-resistant Escherichia coli XL1-blue harboring pSF815 expressing AAC(6')-APH(2'') enzyme by double-microdilution method.
Test [6] deals with Escherichia coli. Nature of the test: Antibacterial activity against Escherichia coli ATCC 25922 by double-microdilution method.
Test [7] concerns Escherichia coli. Description: Antibacterial activity against Escherichia coli R477-100 by double-microdilution method.
The subject of test [8] is Escherichia coli. Nature of the test: Resistance index, MIC for aminoglycosides-resistant Escherichia coli XL1-blue harboring pET9d expressing APH(3')-1a enzyme to MIC for Escherichia coli XL1-blue. Put shortly:
as §1

Test [9] deals with Escherichia coli. Nature of the test: Antibacterial activity against Escherichia coli XL1-blue by double-microdilution method.
The test system of test [10] is Escherichia coli. Nature of the test: Antibacterial activity against aminoglycosides-resistant Escherichia coli XL1-blue harboring pET9d expressing APH(3')-1a enzyme by double-microdilution method.
In test [11] the test system is Escherichia coli. Description: Antibacterial activity against aminoglycosides-resistant Escherichia coli BL21 harboring pETSACG1 expressing APH(3')-3a enzyme by double-microdilution method.
Test [12] has as its system Escherichia coli. Description: Resistance index, MIC for aminoglycosides-resistant Escherichia coli BL21 harboring pETSACG1 expressing APH(3')-3a enzyme to MIC for Escherichia coli BL21. Put shortly: as §1

For `NC[C@@H]1O[C@H](O[C@H]2[C@@H](O)[C@H](O[C@@H]3[C@@H](O)[C@H](N)C[C@H](N)[C@H]3O[C@H]3O[C@H](CN)[C@@H](O)[C@H](O)[C@H]3N)O[C@@H]2C(=O)NCc2cn(Cc3ccc(CN4CCN(c5cc6c(cc5F)c(=O)c(C(=O)O)cn6C5CC5)CC4)cc3)nn2)[C@H](N)[C@@H](O)[C@@H]1O`, the MIC (usually the least concentration at which growth counts as inhibited) in the test with Escherichia coli [1] came out at 1.5 µg/mL (≈ 1.31 µM); in the test on Escherichia coli [2], 0.4 µg/mL (≈ 0.35 µM); against Escherichia coli [3], 12 µg/mL (≈ 10.5 µM); with Staphylococcus aureus it was 3 µg/mL (≈ 2.63 µM); in the test with Bacillus subtilis, 3 µg/mL (≈ 2.63 µM); with Escherichia coli [5], 6 µg/mL (≈ 5.25 µM). Besides, the MIC came to 6 µg/mL (≈ 5.25 µM) against Escherichia coli [6]; 6 µg/mL (≈ 5.25 µM) in the test on Escherichia coli [7]; 6 µg/mL (≈ 5.25 µM) in the test with Escherichia coli [9]; 6 µg/mL (≈ 5.25 µM) against Escherichia coli [10]; 0.4 µg/mL (≈ 0.35 µM) against Escherichia coli [11]. In addition, the Ratio in the test with Escherichia coli [4], in the test with Escherichia coli [8] and in the test with Escherichia coli [12] was 1 each time.

With `NC[C@@H]1O[C@H](O[C@H]2[C@@H](O)[C@H](O[C@@H]3[C@@H](O)[C@H](N)C[C@H](N)[C@H]3O[C@H]3O[C@H](CN)[C@@H](O)[C@H](O)[C@H]3N)O[C@@H]2C(=O)Nc2ccc(-c3cn(CCCCCN4CCN(c5cc6c(cc5F)c(=O)c(C(=O)O)cn6C5CC5)CC4)nn3)cc2)[C@H](N)[C@@H](O)[C@@H]1O`, the MIC amounted to 1.5 µg/mL (≈ 1.28 µM) against Escherichia coli [1]; 24 µg/mL (≈ 20.5 µM) against Escherichia coli [3]; 48 µg/mL (≈ 41 µM) with Staphylococcus aureus; 12 µg/mL (≈ 10.3 µM) in the test on Bacillus subtilis; 6 µg/mL (≈ 5.13 µM) in the test on Escherichia coli [6]; 12 µg/mL (≈ 10.3 µM) against Escherichia coli [7].

Turning to `NC[C@@H]1O[C@H](O[C@H]2[C@@H](O)[C@H](O[C@@H]3[C@@H](O)[C@H](N)C[C@H](N)[C@H]3O[C@H]3O[C@H](CN)[C@@H](O)[C@H](O)[C@H]3N)O[C@@H]2C(=O)Nc2ccc(-c3cn(CCOCCN4CCN(c5cc6c(cc5F)c(=O)c(C(=O)O)cn6C5CC5)CC4)nn3)cc2)[C@H](N)[C@@H](O)[C@@H]1O`, the MIC is 1.5 µg/mL (≈ 1.28 µM) in the test on Escherichia coli [1]; 12 µg/mL (≈ 10.2 µM) with Escherichia coli [3]; 24 µg/mL (≈ 20.5 µM) in the test on Staphylococcus aureus; 12 µg/mL (≈ 10.2 µM) against Bacillus subtilis; 12 µg/mL (≈ 10.2 µM) with Escherichia coli [6]; 24 µg/mL (≈ 20.5 µM) against Escherichia coli [7].

Regarding `NC[C@@H]1O[C@H](O[C@H]2[C@@H](O)[C@H](O[C@@H]3[C@@H](O)[C@H](N)C[C@H](N)[C@H]3O[C@H]3O[C@H](CN)[C@@H](O)[C@H](O)[C@H]3N)O[C@@H]2C(=O)Nc2ccc(-c3cn(CCN4CCN(c5cc6c(cc5F)c(=O)c(C(=O)O)cn6C5CC5)CC4)nn3)cc2)[C@H](N)[C@@H](O)[C@@H]1O`, the MIC with Escherichia coli [1] came out at 0.75 µg/mL (≈ 0.665 µM); in the test with Escherichia coli [3] it was 24 µg/mL (≈ 21.3 µM); in the test with Staphylococcus aureus it was 48 µg/mL (≈ 42.5 µM); in the test on Bacillus subtilis, 6 µg/mL (≈ 5.32 µM); against Escherichia coli [6] it was 6 µg/mL (≈ 5.32 µM); against Escherichia coli [7], 12 µg/mL (≈ 10.6 µM).

With `NC[C@@H]1O[C@H](O[C@H]2[C@@H](O)[C@H](O[C@@H]3[C@@H](O)[C@H](N)C[C@H](N)[C@H]3O[C@H]3O[C@H](CN)[C@@H](O)[C@H](O)[C@H]3N)O[C@@H]2C(=O)Nc2ccc(-c3cn(CCCCCCN4CCN(c5cc6c(cc5F)c(=O)c(C(=O)O)cn6C5CC5)CC4)nn3)cc2)[C@H](N)[C@@H](O)[C@@H]1O`, the MIC amounted to 1.5 µg/mL (≈ 1.27 µM) against Escherichia coli [1]; 12 µg/mL (≈ 10.1 µM) against Escherichia coli [3]; 48 µg/mL (≈ 40.5 µM) with Staphylococcus aureus; 12 µg/mL (≈ 10.1 µM) in the test with Bacillus subtilis; 6 µg/mL (≈ 5.07 µM) against Escherichia coli [6]; 6 µg/mL (≈ 5.07 µM) with Escherichia coli [7].

`NC[C@@H]1O[C@H](O[C@H]2[C@@H](O)[C@H](O[C@@H]3[C@@H](O)[C@H](N)C[C@H](N)[C@H]3O[C@H]3O[C@H](CN)[C@@H](O)[C@H](O)[C@H]3N)O[C@@H]2C(=O)Nc2ccc(-c3cn(CCCN4CCN(c5cc6c(cc5F)c(=O)c(C(=O)O)cn6C5CC5)CC4)nn3)cc2)[C@H](N)[C@@H](O)[C@@H]1O`: the MIC is 1.5 µg/mL (≈ 1.31 µM) against Escherichia coli [1]; 12 µg/mL (≈ 10.5 µM) with Escherichia coli [3]; 48 µg/mL (≈ 42 µM) with Staphylococcus aureus; 6 µg/mL (≈ 5.25 µM) in the test on Bacillus subtilis; 3 µg/mL (≈ 2.63 µM) against Escherichia coli [6]; 6 µg/mL (≈ 5.25 µM) against Escherichia coli [7].

For the molecule `NC[C@@H]1O[C@H](O[C@H]2[C@@H](O)[C@H](O[C@@H]3[C@@H](O)[C@H](N)C[C@H](N)[C@H]3O[C@H]3O[C@H](CN)[C@@H](O)[C@H](O)[C@H]3N)O[C@@H]2C(=O)NCc2cn(Cc3cccc(CN4CCN(c5cc6c(cc5F)c(=O)c(C(=O)O)cn6C5CC5)CC4)c3)nn2)[C@H](N)[C@@H](O)[C@@H]1O`, the MIC is 0.75 µg/mL (≈ 0.657 µM) in the test on Escherichia coli [1]; 0.4 µg/mL (≈ 0.35 µM) against Escherichia coli [2]; 12 µg/mL (≈ 10.5 µM) against Escherichia coli [3]; 6 µg/mL (≈ 5.25 µM) in the test on Staphylococcus aureus; 3 µg/mL (≈ 2.63 µM) against Bacillus subtilis; 24 µg/mL (≈ 21 µM) in the test with Escherichia coli [5]. For the same molecule, the MIC amounted to 6 µg/mL (≈ 5.25 µM) against Escherichia coli [6]; 6 µg/mL (≈ 5.25 µM) in the test with Escherichia coli [7]; 6 µg/mL (≈ 5.25 µM) against Escherichia coli [9]; 6 µg/mL (≈ 5.25 µM) in the test on Escherichia coli [10]; 0.4 µg/mL (≈ 0.35 µM) in the test on Escherichia coli [11]. Further, the Ratio in the test on Escherichia coli [4] is recorded as 4; with Escherichia coli [8], 1; with Escherichia coli [12], 1.
